Assay results as given in ChEMBL document CHEMBL3044834, “Novel protoporphyrinogen oxidase inhibitors: 3H-pyrazolo[3,4-d][1,2,3]triazin-4-one derivatives” (J Agric Food Chem, 2008).

Experiments:
Type in all cases: functional
Amaranthus retroflexus [1] = test: Herbicidal activity against Amaranthus retroflexus assessed as inhibition of fresh weed plant weight at 93.75 g/ha using post-emergence treatment protocol
Procedure, shortened: (§1)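 Test compounds made up as emulsions by dissolving in 100 µL N,N-dimethylformamide, then adding a little Tween 20 and water. For post-emergence, weed seedlings at one leaf and one stem were sprayed at the same rates as the pre-emergence test. Fresh weight was recorded 15 days after treatment and expressed as percent inhibition versus controls. All treatments were run in triplicate.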

Amaranthus retroflexus [2] = test: Herbicidal activity against Amaranthus retroflexus assessed as inhibition of fresh weed plant weight at 750 g/ha using post-emergence treatment protocol; procedure, shortened: as §1
[3] = system: Brassica rapa subsp. oleifera; test: Herbicidal activity against Brassica rapa subsp. oleifera assessed as inhibition of fresh weed plant weight at 1500 g/ha using post-emergence treatment protocol; procedure, shortened: as §1
Echinochloa crus-galli [4] = test: Herbicidal activity against Echinochloa crus-galli (barnyard grass) assessed as inhibition of fresh weed plant weight at 375 g/ha using pre-emergence treatment protocol; procedure, shortened: as §1
Echinochloa crus-galli [5] = test: Herbicidal activity against Echinochloa crus-galli (barnyard grass) assessed as inhibition of fresh weed plant weight at 750 g/ha using pre-emergence treatment protocol
Amaranthus retroflexus [6] = test: Herbicidal activity against Amaranthus retroflexus assessed as inhibition of fresh weed plant weight at 1500 g/ha using pre-emergence treatment protocol
Digitaria sanguinalis [7] = test: Herbicidal activity against Digitaria sanguinalis (hairy crabgrass) assessed as inhibition of fresh weed plant weight at 93.75 g/ha using pre-emergence treatment protocol
Amaranthus retroflexus [8] = test: Herbicidal activity against Amaranthus retroflexus assessed as inhibition of fresh weed plant weight at 750 g/ha using pre-emergence treatment protocol; procedure, shortened: as §1
Digitaria sanguinalis [9] = test: Herbicidal activity against Digitaria sanguinalis (hairy crabgrass) assessed as inhibition of fresh weed plant weight at 45 g/ha using pre-emergence treatment protocol
Amaranthus retroflexus [10] = test: Herbicidal activity against Amaranthus retroflexus assessed as inhibition of fresh weed plant weight at 375 g/ha using pre-emergence treatment protocol
[11] = system: Brassica rapa subsp. oleifera; test: Herbicidal activity against Brassica rapa subsp. oleifera assessed as inhibition of fresh weed plant weight at 1500 g/ha using pre-emergence treatment protocol
Echinochloa crus-galli [12] = test: Herbicidal activity against Echinochloa crus-galli (barnyard grass) assessed as inhibition of fresh weed plant weight at 750 g/ha using post-emergence treatment protocol; procedure, shortened: as §1
Amaranthus retroflexus [13] = test: Herbicidal activity against Amaranthus retroflexus assessed as inhibition of fresh weed plant weight at 45 g/ha using pre-emergence treatment protocol
Digitaria sanguinalis [14] = test: Herbicidal activity against Digitaria sanguinalis (hairy crabgrass) assessed as inhibition of fresh weed plant weight at 93.75 g/ha using post-emergence treatment protocol; procedure, shortened: as §1
Digitaria sanguinalis [15] = test: Herbicidal activity against Digitaria sanguinalis (hairy crabgrass) assessed as inhibition of fresh weed plant weight at 375 g/ha using pre-emergence treatment protocol
Digitaria sanguinalis [16] = test: Herbicidal activity against Digitaria sanguinalis (hairy crabgrass) assessed as inhibition of fresh weed plant weight at 750 g/ha using post-emergence treatment protocol; procedure, shortened: as §1
Digitaria sanguinalis [17] = test: Herbicidal activity against Digitaria sanguinalis (hairy crabgrass) assessed as inhibition of fresh weed plant weight at 187.5 g/ha using post-emergence treatment protocol; procedure, shortened: as §1
Amaranthus retroflexus [18] = test: Herbicidal activity against Amaranthus retroflexus assessed as inhibition of fresh weed plant weight at 1500 g/ha using post-emergence treatment protocol; procedure, shortened: as §1
Amaranthus retroflexus [19] = test: Herbicidal activity against Amaranthus retroflexus assessed as inhibition of fresh weed plant weight at 187.5 g/ha using post-emergence treatment protocol; procedure, shortened: as §1
Amaranthus retroflexus [20] = test: Herbicidal activity against Amaranthus retroflexus assessed as inhibition of fresh weed plant weight at 93.75 g/ha using pre-emergence treatment protocol
[21] = system: Brassica rapa subsp. oleifera; test: Herbicidal activity against Brassica rapa subsp. oleifera assessed as inhibition of fresh weed plant weight at 93.75 g/ha using pre-emergence treatment protocol
Amaranthus retroflexus [22] = test: Herbicidal activity against Amaranthus retroflexus assessed as inhibition of fresh weed plant weight at 375 g/ha using post-emergence treatment protocol; procedure, shortened: as §1
[23] = system: Brassica rapa subsp. oleifera; test: Herbicidal activity against Brassica rapa subsp. oleifera assessed as inhibition of fresh weed plant weight at 45 g/ha using pre-emergence treatment protocol
Echinochloa crus-galli [24] = test: Herbicidal activity against Echinochloa crus-galli (barnyard grass) assessed as inhibition of fresh weed plant weight at 187.5 g/ha using post-emergence treatment protocol; procedure, shortened: as §1
[25] = system: Brassica rapa subsp. oleifera; test: Herbicidal activity against Brassica rapa subsp. oleifera assessed as inhibition of fresh weed plant weight at 375 g/ha using post-emergence treatment protocol; procedure, shortened: as §1
[26] = system: Brassica rapa subsp. oleifera; test: Herbicidal activity against Brassica rapa subsp. oleifera assessed as inhibition of fresh weed plant weight at 750 g/ha using pre-emergence treatment protocol
Echinochloa crus-galli [27] = test: Herbicidal activity against Echinochloa crus-galli (barnyard grass) assessed as inhibition of fresh weed plant weight at 1500 g/ha using pre-emergence treatment protocol
[28] = system: Brassica rapa subsp. oleifera; test: Herbicidal activity against Brassica rapa subsp. oleifera assessed as inhibition of fresh weed plant weight at 187.5 g/ha using post-emergence treatment protocol; procedure, shortened: as §1
[29] = system: Brassica rapa subsp. oleifera; test: Herbicidal activity against Brassica rapa subsp. oleifera assessed as inhibition of fresh weed plant weight at 187.5 g/ha using pre-emergence treatment protocol
Echinochloa crus-galli [30] = test: Herbicidal activity against Echinochloa crus-galli (barnyard grass) assessed as inhibition of fresh weed plant weight at 22.5 g/ha using pre-emergence treatment protocol; procedure, shortened: as §1
Digitaria sanguinalis [31] = test: Herbicidal activity against Digitaria sanguinalis (hairy crabgrass) assessed as inhibition of fresh weed plant weight at 750 g/ha using pre-emergence treatment protocol
[32] = system: Brassica rapa subsp. oleifera; test: Herbicidal activity against Brassica rapa subsp. oleifera assessed as inhibition of fresh weed plant weight at 22.5 g/ha using pre-emergence treatment protocol
Echinochloa crus-galli [33] = test: Herbicidal activity against Echinochloa crus-galli (barnyard grass) assessed as inhibition of fresh weed plant weight at 93.75 g/ha using pre-emergence treatment protocol
Echinochloa crus-galli [34] = test: Herbicidal activity against Echinochloa crus-galli (barnyard grass) assessed as inhibition of fresh weed plant weight at 1500 g/ha using post-emergence treatment protocol; procedure, shortened: as §1
Echinochloa crus-galli [35] = test: Herbicidal activity against Echinochloa crus-galli (barnyard grass) assessed as inhibition of fresh weed plant weight at 45 g/ha using pre-emergence treatment protocol
Digitaria sanguinalis [36] = test: Herbicidal activity against Digitaria sanguinalis (hairy crabgrass) assessed as inhibition of fresh weed plant weight at 375 g/ha using post-emergence treatment protocol; procedure, shortened: as §1
[37] = system: Brassica rapa subsp. oleifera; test: Herbicidal activity against Brassica rapa subsp. oleifera assessed as inhibition of fresh weed plant weight at 93.75 g/ha using post-emergence treatment protocol; procedure, shortened: as §1
Digitaria sanguinalis [38] = test: Herbicidal activity against Digitaria sanguinalis (hairy crabgrass) assessed as inhibition of fresh weed plant weight at 1500 g/ha using post-emergence treatment protocol; procedure, shortened: as §1
[39] = system: Brassica rapa subsp. oleifera; test: Herbicidal activity against Brassica rapa subsp. oleifera assessed as inhibition of fresh weed plant weight at 375 g/ha using pre-emergence treatment protocol
[40] = system: Brassica rapa subsp. oleifera; test: Herbicidal activity against Brassica rapa subsp. oleifera assessed as inhibition of fresh weed plant weight at 750 g/ha using post-emergence treatment protocol; procedure, shortened: as §1
Digitaria sanguinalis [41] = test: Herbicidal activity against Digitaria sanguinalis (hairy crabgrass) assessed as inhibition of fresh weed plant weight at 22.5 g/ha using pre-emergence treatment protocol
Amaranthus retroflexus [42] = test: Herbicidal activity against Amaranthus retroflexus assessed as inhibition of fresh weed plant weight at 187.5 g/ha using pre-emergence treatment protocol
Digitaria sanguinalis [43] = test: Herbicidal activity against Digitaria sanguinalis (hairy crabgrass) assessed as inhibition of fresh weed plant weight at 1500 g/ha using pre-emergence treatment protocol
Echinochloa crus-galli [44] = test: Herbicidal activity against Echinochloa crus-galli (barnyard grass) assessed as inhibition of fresh weed plant weight at 93.75 g/ha using post-emergence treatment protocol; procedure, shortened: as §1
Echinochloa crus-galli [45] = test: Herbicidal activity against Echinochloa crus-galli (barnyard grass) assessed as inhibition of fresh weed plant weight at 375 g/ha using post-emergence treatment protocol; procedure, shortened: as §1
Digitaria sanguinalis [46] = test: Herbicidal activity against Digitaria sanguinalis (hairy crabgrass) assessed as inhibition of fresh weed plant weight at 187.5 g/ha using pre-emergence treatment protocol
Echinochloa crus-galli [47] = test: Herbicidal activity against Echinochloa crus-galli (barnyard grass) assessed as inhibition of fresh weed plant weight at 187.5 g/ha using pre-emergence treatment protocol; procedure, shortened: as §1
Amaranthus retroflexus [48] = test: Herbicidal activity against Amaranthus retroflexus assessed as inhibition of fresh weed plant weight at 22.5 g/ha using pre-emergence treatment protocol

With `C#CCN1C(=O)COc2cc(F)c(-n3nnc4c(cnn4CC=C)c3=O)cc21` the inhibition at 93.75 g/ha (Amaranthus retroflexus [1]) was 0%, the inhibition at 750 g/ha (Amaranthus retroflexus [2]) was 100% and the inhibition at 1500 g/ha [3] was 100%. For the same molecule, the inhibition at 375 g/ha (Echinochloa crus-galli [4]) was 97.3%, the inhibition at 750 g/ha (Echinochloa crus-galli [5]) was 98.9% and the inhibition at 1500 g/ha (Amaranthus retroflexus [6]) was 100%. For the same molecule, the inhibition at 93.75 g/ha (Digitaria sanguinalis [7]) was 44.9%, the inhibition at 750 g/ha (Amaranthus retroflexus [8]) was 100% and the inhibition at 45 g/ha (Digitaria sanguinalis [9]) was 2.4%. It also gave an inhibition at 375 g/ha (Amaranthus retroflexus [10]) of 100%, an inhibition at 1500 g/ha [11] of 100% and an inhibition at 750 g/ha (Echinochloa crus-galli [12]) of 51.6%. It also gave an inhibition at 45 g/ha (Amaranthus retroflexus [13]) of 86.2%, an inhibition at 93.75 g/ha (Digitaria sanguinalis [14]) of 0% and an inhibition at 375 g/ha (Digitaria sanguinalis [15]) of 100%. The inhibition at 750 g/ha (Digitaria sanguinalis [16]) was 16.7%, the inhibition at 187.5 g/ha (Digitaria sanguinalis [17]) was 0% and the inhibition at 1500 g/ha (Amaranthus retroflexus [18]) was 100%. The inhibition at 187.5 g/ha (Amaranthus retroflexus [19]) was 5.8%, the inhibition at 93.75 g/ha (Amaranthus retroflexus [20]) was 100% and the inhibition at 93.75 g/ha [21] was 100%. For the same molecule, the inhibition at 375 g/ha (Amaranthus retroflexus [22]) was 83.5%, the inhibition at 45 g/ha [23] was 66.7% and the inhibition at 187.5 g/ha (Echinochloa crus-galli [24]) was 27.8%. It also gave an inhibition at 375 g/ha [25] of 100%, an inhibition at 750 g/ha [26] of 100% and an inhibition at 1500 g/ha (Echinochloa crus-galli [27]) of 100%. It also gave an inhibition at 187.5 g/ha [28] of 72.9%, an inhibition at 187.5 g/ha [29] of 100% and an inhibition at 22.5 g/ha (Echinochloa crus-galli [30]) of 25.1%. The inhibition at 750 g/ha (Digitaria sanguinalis [31]) was 100%, the inhibition at 22.5 g/ha [32] was 22.3% and the inhibition at 93.75 g/ha (Echinochloa crus-galli [33]) was 53.4%. For the same molecule, the inhibition at 1500 g/ha (Echinochloa crus-galli [34]) was 85.2%, the inhibition at 45 g/ha (Echinochloa crus-galli [35]) was 34% and the inhibition at 375 g/ha (Digitaria sanguinalis [36]) was 4.2%. It also gave an inhibition at 93.75 g/ha [37] of 18.5%, an inhibition at 1500 g/ha (Digitaria sanguinalis [38]) of 32.1% and an inhibition at 375 g/ha [39] of 100%. The inhibition at 750 g/ha [40] was 100%, the inhibition at 22.5 g/ha (Digitaria sanguinalis [41]) was 0% and the inhibition at 187.5 g/ha (Amaranthus retroflexus [42]) was 100%. For the same molecule, the inhibition at 1500 g/ha (Digitaria sanguinalis [43]) was 100%, the inhibition at 93.75 g/ha (Echinochloa crus-galli [44]) was 7% and the inhibition at 375 g/ha (Echinochloa crus-galli [45]) was 43.5%. It also gave an inhibition at 187.5 g/ha (Digitaria sanguinalis [46]) of 77.6%, an inhibition at 187.5 g/ha (Echinochloa crus-galli [47]) of 63.7% and an inhibition at 22.5 g/ha (Amaranthus retroflexus [48]) of 76.6%.
